Experimental data published in ChEMBL document CHEMBL4229342, “Synthesis of novel proxyphylline derivatives with dual Anti-Candida albicans and anticancer activity” (Eur J Med Chem, 2018).

Each compound was assayed on Candida albicans (assay: Growth inhibition of Candida albicans ATCC 90028 at 2 ug/ml incubated for 4 hrs at 35 degC by broth microdilution method relative to control). Details: ATCC 90028, 4 h, read-out: GI.
Type: functional

| Compound | inhibition of growth at 2 µg/mL [%] |
| --- | --- |
| CC(Cn1cnc2c1c(=O)n(C)c(=O)n2C)OCc1cn(-c2cccc3ccccc23)nn1 (centres undefined) | 99.2 |

These compounds were tested on Candida albicans (assay: Growth inhibition of Candida albicans ATCC 90028 at 0.0625 ug/ml incubated for 4 hrs at 35 degC by broth microdilution method relative to control). Details: ATCC 90028, 4 h, read-out: GI.
Type: functional

| Compound | inhibition of growth at 0.0625 µg/mL [%] |
| --- | --- |
| CC(Cn1cnc2c1c(=O)n(C)c(=O)n2C)OCc1cn(-c2cccc3ccccc23)nn1 (centres undefined) | 99.8 |

The compounds below were run on Candida albicans (assay: Growth inhibition of Candida albicans ATCC 90028 at 1 ug/ml incubated for 18 hrs at 35 degC by broth microdilution method relative to control). Details: ATCC 90028, 18 h, read-out: GI.
Type: functional

| Compound | inhibition of growth at 1 µg/mL [%] |
| --- | --- |
| CC(Cn1cnc2c1c(=O)n(C)c(=O)n2C)OCc1cn(-c2cccc3ccccc23)nn1 (centres undefined) | 99.7 |

These compounds were tested on Candida albicans (assay: Fungicidal activity against Candida albicans ATCC 90028 assessed as log reduction in cell viability at 16 ug/ml after 48 hrs at 35 degC). Details: not given.
Type: functional
How it was run: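 MFC assay on C. albicans ATCC 90028 following M27-A3, at the molar equivalent of 16 µg/mL. CFU of treated cells were compared with CFU of the untreated inoculum. Activity is given as lg R = lg CFU/mL control − lg CFU/mL treated, and lg R ≥3 was defined as fungicidal. Values are means of two independent experiments.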

| Compound | log(activity) |
| --- | --- |
| CC(Cn1cnc2c1c(=O)n(C)c(=O)n2C)OCc1cn(-c2cccc3ccccc23)nn1 (centres undefined) | 0.5 |

These compounds were tested on MCF7 (assay: Antiproliferative activity against human MCF7 cells assessed as cell viability at 200 uM after 72 hrs by MTT assay). Details: MCF7, 72 h, read-out: Activity.
Type: functional
How it was run: (§1)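 MTT viability assay in CCRF-CEM and MCF-7 cells after 72 h exposure at 25, 50, 100 and 200 µM. Results are relative to control cells without inhibitor in 0.5% DMSO. Done in triplicate; values are means ± SD of three independent experiments.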

| Compound | viability at 200 µM [%] |
| --- | --- |
| CC(Cn1cnc2c1c(=O)n(C)c(=O)n2C)OCc1cn(-c2cccc3ccccc23)nn1 (centres undefined) | 77 |

What follows are compounds tested on Candida albicans (assay: Growth inhibition of Candida albicans ATCC 90028 at 2 ug/ml incubated for 18 hrs at 35 degC by broth microdilution method relative to control). Details: ATCC 90028, 18 h, read-out: GI.
Type: functional

| Compound | inhibition of growth at 2 µg/mL [%] |
| --- | --- |
| CC(Cn1cnc2c1c(=O)n(C)c(=O)n2C)OCc1cn(-c2cccc3ccccc23)nn1 (centres undefined) | 99.8 |

Each compound was assayed on Candida albicans (assay: Growth inhibition of Candida albicans ATCC 90028 at 8 ug/ml incubated for 4 hrs at 35 degC by broth microdilution method relative to control). Details: ATCC 90028, 4 h, read-out: GI.
Type: functional

| Compound | inhibition of growth at 8 µg/mL [%] |
| --- | --- |
| CC(Cn1cnc2c1c(=O)n(C)c(=O)n2C)OCc1cn(-c2cccc3ccccc23)nn1 (centres undefined) | 99.6 |

What follows are compounds tested on Candida albicans (assay: Growth inhibition of Candida albicans ATCC 90028 at 4 ug/ml incubated for 18 hrs at 35 degC by broth microdilution method relative to control). Details: ATCC 90028, 18 h, read-out: GI.
Type: functional

| Compound | inhibition of growth at 4 µg/mL [%] |
| --- | --- |
| CC(Cn1cnc2c1c(=O)n(C)c(=O)n2C)OCc1cn(-c2cccc3ccccc23)nn1 (centres undefined) | 99.8 |

Each compound was assayed on Candida albicans (assay: Growth inhibition of Candida albicans ATCC 90028 at 0.5 ug/ml incubated for 4 hrs at 35 degC by broth microdilution method relative to control). Details: ATCC 90028, 4 h, read-out: GI.
Type: functional

| Compound | inhibition of growth at 0.5 µg/mL [%] |
| --- | --- |
| CC(Cn1cnc2c1c(=O)n(C)c(=O)n2C)OCc1cn(-c2cccc3ccccc23)nn1 (centres undefined) | 99.3 |

What follows are compounds tested on MCF7 (assay: Antiproliferative activity against human MCF7 cells assessed as cell viability at 100 uM after 72 hrs by MTT assay). Details: MCF7, 72 h, read-out: Activity.
Type: functional
How it was run: as §1

| Compound | viability at 100 µM [%] |
| --- | --- |
| CC(Cn1cnc2c1c(=O)n(C)c(=O)n2C)OCc1cn(-c2cccc3ccccc23)nn1 (centres undefined) | 93.3 |

Each compound was assayed on CCRF-CEM (assay: Antiproliferative activity against human CCRF-CEM cells assessed as cell viability at 100 uM after 72 hrs by MTT assay). Details: read-out: Activity.
Type: functional
How it was run: as §1

| Compound | viability at 100 µM [%] |
| --- | --- |
| CC(Cn1cnc2c1c(=O)n(C)c(=O)n2C)OCc1cn(-c2cccc3ccccc23)nn1 (centres undefined) | 34.2 |

What follows are compounds tested on CCRF-CEM (assay: Antiproliferative activity against human CCRF-CEM cells assessed as cell viability at 200 uM after 72 hrs by MTT assay). Details: read-out: Activity.
Type: functional
How it was run: as §1

| Compound | viability at 200 µM [%] |
| --- | --- |
| CC(Cn1cnc2c1c(=O)n(C)c(=O)n2C)OCc1cn(-c2cccc3ccccc23)nn1 (centres undefined) | 4.1 |

Each compound was assayed on Candida albicans (assay: Growth inhibition of Candida albicans ATCC 90028 at 0.0625 ug/ml incubated for 18 hrs at 35 degC by broth microdilution method relative to control). Details: ATCC 90028, 18 h, read-out: GI.
Type: functional

| Compound | inhibition of growth at 0.0625 µg/mL [%] |
| --- | --- |
| CC(Cn1cnc2c1c(=O)n(C)c(=O)n2C)OCc1cn(-c2cccc3ccccc23)nn1 (centres undefined) | 100 |

Each compound was assayed on Candida albicans (assay: Growth inhibition of Candida albicans ATCC 90028 at 0.125 ug/ml incubated for 4 hrs at 35 degC by broth microdilution method relative to control). Details: ATCC 90028, 4 h, read-out: GI.
Type: functional

| Compound | inhibition of growth at 0.125 µg/mL [%] |
| --- | --- |
| CC(Cn1cnc2c1c(=O)n(C)c(=O)n2C)OCc1cn(-c2cccc3ccccc23)nn1 (centres undefined) | 99.7 |

Each compound was assayed on CCRF-CEM (assay: Antiproliferative activity against human CCRF-CEM cells assessed as cell viability at 25 uM after 72 hrs by MTT assay). Details: read-out: Activity.
Type: functional
How it was run: as §1

| Compound | viability at 25 µM [%] |
| --- | --- |
| CC(Cn1cnc2c1c(=O)n(C)c(=O)n2C)OCc1cn(-c2cccc3ccccc23)nn1 (centres undefined) | 90 |

Each compound was assayed on Candida albicans (assay: Growth inhibition of Candida albicans ATCC 90028 at 8 ug/ml incubated for 48 hrs at 35 degC by broth microdilution method relative to control). Details: ATCC 90028, 48 h, read-out: GI.
Type: functional

| Compound | inhibition of growth at 8 µg/mL [%] |
| --- | --- |
| CC(Cn1cnc2c1c(=O)n(C)c(=O)n2C)OCc1cn(-c2cccc3ccccc23)nn1 (centres undefined) | 99.6 |

The compounds below were run on Candida albicans (assay: Growth inhibition of Candida albicans ATCC 90028 at 16 ug/ml incubated for 48 hrs at 35 degC by broth microdilution method relative to control). Details: ATCC 90028, 48 h, read-out: GI.
Type: functional

| Compound | inhibition of growth at 16 µg/mL [%] |
| --- | --- |
| CC(Cn1cnc2c1c(=O)n(C)c(=O)n2C)OCc1cn(-c2cccc3ccccc23)nn1 (centres undefined) | 99.1 |

The compounds below were run on MCF7 (assay: Antiproliferative activity against human MCF7 cells assessed as cell viability at 25 uM after 72 hrs by MTT assay). Details: MCF7, 72 h, read-out: Activity.
Type: functional
How it was run: as §1

| Compound | viability at 25 µM [%] |
| --- | --- |
| CC(Cn1cnc2c1c(=O)n(C)c(=O)n2C)OCc1cn(-c2cccc3ccccc23)nn1 (centres undefined) | 93.5 |

The compounds below were run on Candida albicans (assay: Growth inhibition of Candida albicans ATCC 90028 at 8 ug/ml incubated for 18 hrs at 35 degC by broth microdilution method relative to control). Details: ATCC 90028, 18 h, read-out: GI.
Type: functional

| Compound | inhibition of growth at 8 µg/mL [%] |
| --- | --- |
| CC(Cn1cnc2c1c(=O)n(C)c(=O)n2C)OCc1cn(-c2cccc3ccccc23)nn1 (centres undefined) | 99.9 |

What follows are compounds tested on Candida albicans (assay: Growth inhibition of Candida albicans ATCC 90028 at 0.125 ug/ml incubated for 18 hrs at 35 degC by broth microdilution method relative to control). Details: ATCC 90028, 18 h, read-out: GI.
Type: functional

| Compound | inhibition of growth at 0.125 µg/mL [%] |
| --- | --- |
| CC(Cn1cnc2c1c(=O)n(C)c(=O)n2C)OCc1cn(-c2cccc3ccccc23)nn1 (centres undefined) | 100 |

Each compound was assayed on Candida albicans (assay: Growth inhibition of Candida albicans ATCC 90028 at 0.5 ug/ml incubated for 18 hrs at 35 degC by broth microdilution method relative to control). Details: ATCC 90028, 18 h, read-out: GI.
Type: functional

| Compound | inhibition of growth at 0.5 µg/mL [%] |
| --- | --- |
| CC(Cn1cnc2c1c(=O)n(C)c(=O)n2C)OCc1cn(-c2cccc3ccccc23)nn1 (centres undefined) | 99.7 |

What follows are compounds tested on Candida albicans (assay: Growth inhibition of Candida albicans ATCC 90028 at 0.25 ug/ml incubated for 4 hrs at 35 degC by broth microdilution method relative to control). Details: ATCC 90028, 4 h, read-out: GI.
Type: functional

| Compound | inhibition of growth at 0.25 µg/mL [%] |
| --- | --- |
| CC(Cn1cnc2c1c(=O)n(C)c(=O)n2C)OCc1cn(-c2cccc3ccccc23)nn1 (centres undefined) | 99.5 |

Each compound was assayed on Candida albicans (assay: Growth inhibition of Candida albicans ATCC 90028 at 1 ug/ml incubated for 4 hrs at 35 degC by broth microdilution method relative to control). Details: ATCC 90028, 4 h, read-out: GI.
Type: functional

| Compound | inhibition of growth at 1 µg/mL [%] |
| --- | --- |
| CC(Cn1cnc2c1c(=O)n(C)c(=O)n2C)OCc1cn(-c2cccc3ccccc23)nn1 (centres undefined) | 99.5 |

Each compound was assayed on CCRF-CEM (assay: Antiproliferative activity against human CCRF-CEM cells assessed as cell viability at 50 uM after 72 hrs by MTT assay). Details: read-out: Activity.
Type: functional
How it was run: as §1

| Compound | viability at 50 µM [%] |
| --- | --- |
| CC(Cn1cnc2c1c(=O)n(C)c(=O)n2C)OCc1cn(-c2cccc3ccccc23)nn1 (centres undefined) | 67.7 |

Each compound was assayed on MCF7 (assay: Antiproliferative activity against human MCF7 cells assessed as cell viability at 50 uM after 72 hrs by MTT assay). Details: MCF7, 72 h, read-out: Activity.
Type: functional
How it was run: as §1

| Compound | viability at 50 µM [%] |
| --- | --- |
| CC(Cn1cnc2c1c(=O)n(C)c(=O)n2C)OCc1cn(-c2cccc3ccccc23)nn1 (centres undefined) | 91.9 |

The compounds below were run on Candida albicans (assay: Growth inhibition of Candida albicans ATCC 90028 at 0.25 ug/ml incubated for 18 hrs at 35 degC by broth microdilution method relative to control). Details: ATCC 90028, 18 h, read-out: GI.
Type: functional

| Compound | inhibition of growth at 0.25 µg/mL [%] |
| --- | --- |
| CC(Cn1cnc2c1c(=O)n(C)c(=O)n2C)OCc1cn(-c2cccc3ccccc23)nn1 (centres undefined) | 99.8 |

These compounds were tested on Candida albicans (assay: Growth inhibition of Candida albicans ATCC 90028 at 16 ug/ml incubated for 18 hrs at 35 degC by broth microdilution method relative to control). Details: ATCC 90028, 18 h, read-out: GI.
Type: functional

| Compound | inhibition of growth at 16 µg/mL [%] |
| --- | --- |
| CC(Cn1cnc2c1c(=O)n(C)c(=O)n2C)OCc1cn(-c2cccc3ccccc23)nn1 (centres undefined) | 99.6 |

What follows are compounds tested on Candida albicans (assay: Growth inhibition of Candida albicans ATCC 90028 at 0.0313 ug/ml incubated for 4 hrs at 35 degC by broth microdilution method relative to control). Details: ATCC 90028, 4 h, read-out: GI.
Type: functional

| Compound | inhibition of growth at 0.0313 µg/mL [%] |
| --- | --- |
| CC(Cn1cnc2c1c(=O)n(C)c(=O)n2C)OCc1cn(-c2cccc3ccccc23)nn1 (centres undefined) | 99.1 |

The compounds below were run on Candida albicans (assay: Growth inhibition of Candida albicans ATCC 90028 at 0.0313 ug/ml incubated for 18 hrs at 35 degC by broth microdilution method relative to control). Details: ATCC 90028, 18 h, read-out: GI.
Type: functional

| Compound | inhibition of growth at 0.0313 µg/mL [%] |
| --- | --- |
| CC(Cn1cnc2c1c(=O)n(C)c(=O)n2C)OCc1cn(-c2cccc3ccccc23)nn1 (centres undefined) | 99.9 |
